According to ChEMBL document CHEMBL4261600 (Eur J Med Chem, 2018):
Active and inactive are the calls of the source.

Experiments:
[1] = molecular target: Cyclin-dependent kinase 7 (Homo sapiens) (UniProt P50613); assay: Inhibition of CDK7 in human MEC1 cells assessed as decrease in RNA polymerase 2 phosphorylation at Ser 5 residues up to 3 uM after 2 hrs by immunoblotting analysis; format: cell-based
Homo sapiens [2] = species: Homo sapiens; assay: Induction of apoptosis in human MEC1 cells assessed as decrease in c-MYC level after 2 hrs by immunoblotting analysis; format: functional, cell-based
Homo sapiens [3] = species: Homo sapiens; assay: Induction of apoptosis in human MEC1 cells assessed as decrease in BCL-2 level up to 3 uM after 2 hrs by immunoblotting analysis; format: functional, cell-based
[4] = Clearance in Sprague-Dawley rat at 3 mg/kg, iv by LC-MS/MS analysis; format: ADME, organism-based; conditions: in vivo
[5] = molecular target: Activin receptor type-2A (Homo sapiens) (UniProt P27037); assay: Binding affinity to wild-type human ACVR2A (V171 to T499 residues) expressed in bacterial expression system assessed as remaining unbound target protein level at 1000 nM by Kinomescan method relative to control
Summary of the method: (§1)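 Single-point competition binding screen across a panel of 468 kinases and mutants, with the inhibitor at 1 μM. Binding is read out as percent of a DMSO control, and targets below 1 percent control were classed as strong binders.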

[6] = molecular target: Activin receptor type-1-like (Homo sapiens) (UniProt P37023); assay: Binding affinity to wild-type human ACVRL1 (L164 to Q503 residues) expressed in bacterial expression system assessed as remaining unbound target protein level at 1000 nM by Kinomescan method relative to control; summary of the method: as §1
[7] = molecular target: Calcium/calmodulin-dependent protein kinase type II subunit delta (Homo sapiens) (UniProt Q13557); assay: Binding affinity to wild-type human partial length CAMK2D (M1 to E329 residues) expressed in bacterial expression system assessed as remaining unbound target protein level at 1000 nM by Kinomescan method relative to control
Chain of Calcium/calmodulin-dependent protein kinase type II subunit delta (Homo sapiens) (Q13557 whole entry, the tested form may be a part): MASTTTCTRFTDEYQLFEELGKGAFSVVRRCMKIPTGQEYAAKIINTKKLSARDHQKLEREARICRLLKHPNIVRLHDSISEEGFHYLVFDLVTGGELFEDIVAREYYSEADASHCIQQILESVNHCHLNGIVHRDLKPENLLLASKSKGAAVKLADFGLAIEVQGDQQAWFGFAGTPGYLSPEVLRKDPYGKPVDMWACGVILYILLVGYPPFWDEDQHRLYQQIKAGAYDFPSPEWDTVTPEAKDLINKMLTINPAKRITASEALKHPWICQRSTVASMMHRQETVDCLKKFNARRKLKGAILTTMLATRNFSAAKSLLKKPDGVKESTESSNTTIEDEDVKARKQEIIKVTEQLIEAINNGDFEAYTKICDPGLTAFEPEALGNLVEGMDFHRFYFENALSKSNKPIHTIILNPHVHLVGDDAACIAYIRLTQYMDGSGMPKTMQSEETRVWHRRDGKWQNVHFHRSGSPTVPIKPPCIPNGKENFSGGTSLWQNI
Summary of the method: (§2)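 Profiled in a KINOMEscan binding panel with the inhibitor at a single concentration of 1 μM. Binding to each kinase was read out as percent of control, relative to a DMSO control. Strong binders were defined as those with a percent control value below 1.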

[8] = molecular target: Cyclin-dependent kinase 13 (Homo sapiens) (UniProt Q14004); assay: Binding affinity to wild-type human partial length CDC2L5 (H675 to S1054 residues) expressed in mammalian expression system assessed as remaining unbound target protein level at 1000 nM by Kinomescan method relative to control
Summary of the method: (§3)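 KINOMEscan competition binding profile across a panel of 468 kinases and mutants, with the inhibitor tested at a single concentration of 1 μM. Binding is reported as percent of control, meaning signal relative to a DMSO control.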

[9] = molecular target: Cyclin-dependent kinase 3 (Homo sapiens) (UniProt Q00526); assay: Binding affinity to wild-type human full length CDK3 (M1 to H305 residues) expressed in bacterial expression system assessed as remaining unbound target protein level at 1000 nM by Kinomescan method relative to control
Summary of the method: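 KINOMEscan competitive binding profile at 1 μM inhibitor. Remaining target binding reported as percent of DMSO control.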

[10] = molecular target: Death-associated protein kinase 2 (Homo sapiens) (UniProt Q9UIK4); assay: Binding affinity to wild-type human full length DAPK2 (M1 to S370 residues) expressed in bacterial expression system assessed as remaining unbound target protein level at 1000 nM by Kinomescan method relative to control; summary of the method: as §3
[11] = molecular target: Epidermal growth factor receptor (Homo sapiens) (UniProt P00533); assay: Binding affinity to human partial length EGFR L747-T751del/Sins mutant expressed in bacterial expression system assessed as remaining unbound target protein level at 1000 nM by Kinomescan method relative to control
Chain of Epidermal growth factor receptor (Homo sapiens) (P00533 whole entry): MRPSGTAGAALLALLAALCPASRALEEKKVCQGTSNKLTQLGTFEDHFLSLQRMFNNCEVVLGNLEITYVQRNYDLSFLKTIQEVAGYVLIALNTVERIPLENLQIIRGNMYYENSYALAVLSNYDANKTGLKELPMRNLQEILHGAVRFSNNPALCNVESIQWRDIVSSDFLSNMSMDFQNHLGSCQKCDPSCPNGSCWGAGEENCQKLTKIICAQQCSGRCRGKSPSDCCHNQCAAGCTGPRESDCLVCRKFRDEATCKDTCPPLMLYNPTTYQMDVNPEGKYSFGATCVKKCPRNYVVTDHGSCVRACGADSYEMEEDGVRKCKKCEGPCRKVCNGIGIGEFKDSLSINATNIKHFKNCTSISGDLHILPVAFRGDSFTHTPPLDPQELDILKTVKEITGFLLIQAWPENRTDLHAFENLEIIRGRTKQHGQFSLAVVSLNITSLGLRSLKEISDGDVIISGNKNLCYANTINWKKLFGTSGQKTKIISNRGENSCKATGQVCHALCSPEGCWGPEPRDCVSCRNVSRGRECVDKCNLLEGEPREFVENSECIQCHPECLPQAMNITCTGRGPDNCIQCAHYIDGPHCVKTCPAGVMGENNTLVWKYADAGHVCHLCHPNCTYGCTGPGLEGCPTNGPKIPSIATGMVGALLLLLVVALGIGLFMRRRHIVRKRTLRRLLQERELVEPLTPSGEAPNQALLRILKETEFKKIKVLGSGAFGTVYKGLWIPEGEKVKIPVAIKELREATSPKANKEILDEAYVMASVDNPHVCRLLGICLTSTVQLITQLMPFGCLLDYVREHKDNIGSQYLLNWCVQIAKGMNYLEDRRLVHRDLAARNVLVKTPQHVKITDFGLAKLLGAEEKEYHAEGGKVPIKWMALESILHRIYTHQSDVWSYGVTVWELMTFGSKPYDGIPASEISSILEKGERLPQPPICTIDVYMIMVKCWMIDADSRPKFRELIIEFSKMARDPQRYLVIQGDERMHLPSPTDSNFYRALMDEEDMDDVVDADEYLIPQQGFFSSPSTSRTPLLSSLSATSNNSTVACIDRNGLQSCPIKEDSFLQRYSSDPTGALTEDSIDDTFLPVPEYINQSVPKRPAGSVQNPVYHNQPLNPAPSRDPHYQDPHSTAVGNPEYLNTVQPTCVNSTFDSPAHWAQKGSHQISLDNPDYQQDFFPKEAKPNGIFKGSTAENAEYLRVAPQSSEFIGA
Summary of the method: (§4)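 KINOMEscan competition-binding profiling across the panel of 468 kinases and mutants, with inhibitor tested at 1 μM. Binding is expressed as percent of control, with DMSO as the reference control.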

[12] = molecular target: Eukaryotic translation initiation factor 2-alpha kinase 1 (Homo sapiens) (UniProt Q9BQI3); assay: Binding affinity to wild-type human partial length EIF2AK1 (Q147 to E603 residues) expressed in mammalian expression system assessed as remaining unbound target protein level at 1000 nM by Kinomescan method relative to control
Chain of Eukaryotic translation initiation factor 2-alpha kinase 1 (Homo sapiens) (Q9BQI3 whole entry, the tested form may be a part): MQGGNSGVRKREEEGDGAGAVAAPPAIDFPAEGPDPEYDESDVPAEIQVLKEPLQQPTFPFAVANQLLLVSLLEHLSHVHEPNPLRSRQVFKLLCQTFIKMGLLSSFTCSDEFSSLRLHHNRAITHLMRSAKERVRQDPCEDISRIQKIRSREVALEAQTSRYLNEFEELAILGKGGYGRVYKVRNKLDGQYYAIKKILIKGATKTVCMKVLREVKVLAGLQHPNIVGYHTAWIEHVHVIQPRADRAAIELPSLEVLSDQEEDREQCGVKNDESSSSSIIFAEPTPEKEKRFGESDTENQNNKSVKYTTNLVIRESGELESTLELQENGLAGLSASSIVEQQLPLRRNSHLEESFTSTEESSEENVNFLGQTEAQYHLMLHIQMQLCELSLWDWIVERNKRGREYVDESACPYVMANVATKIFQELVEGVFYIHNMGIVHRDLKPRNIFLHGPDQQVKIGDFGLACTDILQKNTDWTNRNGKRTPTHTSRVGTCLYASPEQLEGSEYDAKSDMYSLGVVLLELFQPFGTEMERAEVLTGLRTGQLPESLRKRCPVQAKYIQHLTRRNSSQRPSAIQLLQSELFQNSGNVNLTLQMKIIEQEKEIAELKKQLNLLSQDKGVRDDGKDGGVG

[13] = tested on: Receptor-type tyrosine-protein kinase FLT3 (Homo sapiens), P36888 [UNDEFINED MUTATION]; assay: Binding affinity to human partial length FLT3 ITD/F691L double mutant expressed in bacterial expression system assessed as remaining unbound target protein level at 1000 nM by Kinomescan method relative to control; summary of the method: as §4
[14] = molecular target: Interleukin-1 receptor-associated kinase 3 (Homo sapiens) (UniProt Q9Y616); assay: Binding affinity to wild-type human partial length IRAK3 (V147 to E596 residues) expressed in bacterial expression system assessed as remaining unbound target protein level at 1000 nM by Kinomescan method relative to control
Chain of Interleukin-1 receptor-associated kinase 3 (Homo sapiens) (Q9Y616 whole entry, the tested form may be a part): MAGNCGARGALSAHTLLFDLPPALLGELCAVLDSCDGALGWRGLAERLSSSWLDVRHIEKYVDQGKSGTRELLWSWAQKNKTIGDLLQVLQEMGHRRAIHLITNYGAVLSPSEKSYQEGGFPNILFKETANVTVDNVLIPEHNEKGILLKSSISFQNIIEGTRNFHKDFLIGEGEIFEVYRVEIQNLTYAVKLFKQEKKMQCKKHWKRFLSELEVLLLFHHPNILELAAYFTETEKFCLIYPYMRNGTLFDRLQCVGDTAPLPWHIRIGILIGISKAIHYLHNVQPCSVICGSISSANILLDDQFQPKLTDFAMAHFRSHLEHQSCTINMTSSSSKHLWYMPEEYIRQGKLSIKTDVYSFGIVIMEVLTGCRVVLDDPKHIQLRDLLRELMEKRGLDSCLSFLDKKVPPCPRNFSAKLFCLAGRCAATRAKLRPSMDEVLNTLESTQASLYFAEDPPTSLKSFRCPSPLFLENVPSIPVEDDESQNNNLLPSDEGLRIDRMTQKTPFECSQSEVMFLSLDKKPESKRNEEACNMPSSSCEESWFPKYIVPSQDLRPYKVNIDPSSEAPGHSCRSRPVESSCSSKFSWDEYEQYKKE

[15] = tested on: Mast/stem cell growth factor receptor Kit (Homo sapiens), P10721 [D816V]; assay: Binding affinity to human partial length KIT D816V mutant (I571 to D952 residues) expressed in bacterial expression system assessed as remaining unbound target protein level at 1000 nM by Kinomescan method relative to control; summary of the method: as §4
[16] = molecular target: MAP/microtubule affinity-regulating kinase 4 (Homo sapiens) (UniProt Q96L34); assay: Binding affinity to wild-type human partial length MARK4 (K29 to G340 residues) expressed in bacterial expression system assessed as remaining unbound target protein level at 1000 nM by Kinomescan method relative to control
[17] = tested on: Phosphatidylinositol 4,5-bisphosphate 3-kinase catalytic subunit alpha isoform (Homo sapiens), P42336 [E545A]; assay: Binding affinity to human partial length PIK3CA E545A mutant (R108 to N1068 residues) expressed in mammalian expression system assessed as remaining unbound target protein level at 1000 nM by Kinomescan method relative to control; summary of the method: as §4
Chain of Phosphatidylinositol 4,5-bisphosphate 3-kinase catalytic subunit alpha isoform (Homo sapiens), P42336 [E545A] (P42336 whole entry E545A, the tested form may be a part, canonical isoform): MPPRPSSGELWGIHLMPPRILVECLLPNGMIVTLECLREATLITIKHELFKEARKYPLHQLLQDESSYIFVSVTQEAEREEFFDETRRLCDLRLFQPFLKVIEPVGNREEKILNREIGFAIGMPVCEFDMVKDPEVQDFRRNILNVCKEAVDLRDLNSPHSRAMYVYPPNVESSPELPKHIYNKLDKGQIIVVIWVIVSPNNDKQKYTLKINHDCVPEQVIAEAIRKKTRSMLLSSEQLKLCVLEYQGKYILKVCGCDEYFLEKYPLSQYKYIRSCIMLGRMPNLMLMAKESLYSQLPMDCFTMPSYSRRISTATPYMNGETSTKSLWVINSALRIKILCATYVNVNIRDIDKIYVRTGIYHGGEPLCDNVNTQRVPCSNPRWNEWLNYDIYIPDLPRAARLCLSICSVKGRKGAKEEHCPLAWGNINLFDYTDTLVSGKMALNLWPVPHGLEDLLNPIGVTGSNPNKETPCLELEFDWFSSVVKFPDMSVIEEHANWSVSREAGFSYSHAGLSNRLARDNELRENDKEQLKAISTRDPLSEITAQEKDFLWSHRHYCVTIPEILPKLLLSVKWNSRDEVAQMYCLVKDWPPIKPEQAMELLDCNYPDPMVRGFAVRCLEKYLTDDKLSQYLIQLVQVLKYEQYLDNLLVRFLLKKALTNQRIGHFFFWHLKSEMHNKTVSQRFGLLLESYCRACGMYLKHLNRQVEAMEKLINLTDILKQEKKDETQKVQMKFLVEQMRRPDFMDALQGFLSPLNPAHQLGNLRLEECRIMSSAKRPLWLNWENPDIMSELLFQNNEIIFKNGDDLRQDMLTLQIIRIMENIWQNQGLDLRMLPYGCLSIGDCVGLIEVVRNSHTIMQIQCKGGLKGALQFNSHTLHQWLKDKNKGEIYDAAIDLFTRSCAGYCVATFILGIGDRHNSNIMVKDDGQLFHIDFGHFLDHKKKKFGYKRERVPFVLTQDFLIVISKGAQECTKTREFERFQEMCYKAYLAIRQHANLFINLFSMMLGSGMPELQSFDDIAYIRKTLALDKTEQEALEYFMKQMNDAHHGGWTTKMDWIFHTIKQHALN

[18] = tested on: Phosphatidylinositol 4,5-bisphosphate 3-kinase catalytic subunit alpha isoform (Homo sapiens), P42336 [M1043I]; assay: Binding affinity to human partial length PIK3CA M1043I mutant (R108 to N1068 residues) expressed in mammalian expression system assessed as remaining unbound target protein level at 1000 nM by Kinomescan method relative to control; summary of the method: as §4
Chain of Phosphatidylinositol 4,5-bisphosphate 3-kinase catalytic subunit alpha isoform (Homo sapiens), P42336 [M1043I] (P42336 whole entry M1043I, the tested form may be a part, canonical isoform): as the sequence (P42336 whole entry E545A, the tested form may be a part, canonical isoform) above, with A545E, M1043I counted along it

[19] = molecular target: Serine/threonine-protein kinase D1 (Homo sapiens) (UniProt Q15139); assay: Binding affinity to wild-type human partial length PRKD1 (G551 to E870 residues) expressed in bacterial expression system assessed as remaining unbound target protein level at 1000 nM by Kinomescan method relative to control
[20] = molecular target: Ribosomal protein S6 kinase alpha-2 (Homo sapiens) (UniProt Q15349); assay: Binding affinity to wild-type human partial length C-terminal RSK3 kinase domain 2 (V403 to K700 residues) expressed in bacterial expression system assessed as remaining unbound target protein level at 1000 nM by Kinomescan method relative to control; summary of the method: as §2
Chain of Ribosomal protein S6 kinase alpha-2 (Homo sapiens) (Q15349 whole entry, the tested form may be a part): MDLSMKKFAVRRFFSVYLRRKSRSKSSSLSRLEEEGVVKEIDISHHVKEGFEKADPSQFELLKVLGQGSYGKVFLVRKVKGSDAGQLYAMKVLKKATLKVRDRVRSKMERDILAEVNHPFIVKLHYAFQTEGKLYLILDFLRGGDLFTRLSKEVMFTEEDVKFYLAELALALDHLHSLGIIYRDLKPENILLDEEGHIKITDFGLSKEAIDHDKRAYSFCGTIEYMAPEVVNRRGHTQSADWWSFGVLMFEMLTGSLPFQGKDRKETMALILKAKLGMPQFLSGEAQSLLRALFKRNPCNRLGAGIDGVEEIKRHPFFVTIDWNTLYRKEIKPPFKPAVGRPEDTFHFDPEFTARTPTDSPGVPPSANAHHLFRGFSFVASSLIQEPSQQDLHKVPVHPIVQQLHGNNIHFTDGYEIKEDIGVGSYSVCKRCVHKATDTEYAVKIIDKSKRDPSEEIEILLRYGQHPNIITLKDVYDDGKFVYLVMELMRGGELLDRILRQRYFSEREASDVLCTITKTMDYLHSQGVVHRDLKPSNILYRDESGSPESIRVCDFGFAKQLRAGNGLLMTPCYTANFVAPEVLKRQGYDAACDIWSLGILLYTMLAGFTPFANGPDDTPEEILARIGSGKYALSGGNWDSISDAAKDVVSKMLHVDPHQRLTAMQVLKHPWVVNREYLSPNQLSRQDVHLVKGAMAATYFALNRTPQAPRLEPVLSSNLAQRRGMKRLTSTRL

[21] = molecular target: Activated CDC42 kinase 1 (Homo sapiens) (UniProt Q07912); assay: Binding affinity to wild-type human partial length TNK2 (S159 to D474 residues) expressed in bacterial expression system assessed as remaining unbound target protein level at 1000 nM by Kinomescan method relative to control
[22] = molecular target: Dual specificity protein kinase TTK (Homo sapiens) (UniProt P33981); assay: Binding affinity to wild-type human partial length TTK (N505 to V798 residues) expressed in bacterial expression system assessed as remaining unbound target protein level at 1000 nM by Kinomescan method relative to control

SMILES: COCCN[C@H]1CC[C@H](Nc2cc(-c3csc(NCC4(C#N)CCOCC4)n3)c(Cl)cn2)CC1
- inhibition [1]: inactive
- Activity (Homo sapiens [2]): Dose-dependent effect
- Activity (Homo sapiens [3]): inactive
- clearance [4]: 75.8 mL/min/kg
- Activity [5]: 100%
- Activity [6]: 100%
- Activity [7]: 83%
- Activity [8]: 13%
- Activity [9]: 81%
- Activity [10]: 95%
- Activity [11]: 90%
- Activity [12]: 97%
- Activity [13]: 75%
- Activity [14]: 96%
- Activity [15]: 87%
- Activity [16]: 87%
- Activity [17]: 100%
- Activity [18]: 95%
- Activity [19]: 48%
- Activity [20]: 92%
- Activity [21]: 95%
- Activity [22]: 86%
